Measured values: ChEMBL document CHEMBL2401708, “Superior anticancer activity of halogenated chalcones and flavonols over the natural flavonol quercetin” (Eur J Med Chem, 2013)
Calls of active or inactive are those of the source. The calls are words filed in the database; no cut-off is given here.

Tested on: HCT-116
Test: Cytotoxicity against human HCT116 cells assessed as cell viability at 10 uM after 48 hrs by MTT assay relative to control
Format: functional
Conditions: HCT-116, 48 h, read-out: Activity
Method in brief: (§1)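 HCT116 cells seeded in 24-well plates two days prior, treated 48 h in fresh complete medium (DMSO ≤0.5% v/v; DMSO-only control); MTT 0.5 mg/ml final added for last hour, formazan dissolved in DMSO:ethanol 50:50, A570 minus A690; viability as % of control; IC50 from 2.5–20 range dose-response; mean ± SEM of 4 independent experiments.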

Point of comparison: `O=C(/C=C/c1cccc(F)c1)c1ccccc1O`, viability at 10 µM 90.2%. Against it:
- O=c1c(O)c(-c2ccc(F)cc2)oc2ccccc12 — lower, 61.1%
- O=c1c(O)c(-c2cccc(Br)c2)oc2ccccc12 — lower, 37.6%
- O=C(/C=C/c1ccc(Cl)cc1)c1ccccc1O — lower, 84.8%
- O=C(/C=C/c1ccc(Br)cc1)c1ccccc1O — lower, 85.5%
- O=C(/C=C/c1cccc(Br)c1)c1ccccc1O — lower, 48.4%
- O=c1c(O)c(-c2cccc(Cl)c2)oc2ccccc12 — lower, 43.8%
- O=C(/C=C/c1ccc(F)cc1)c1ccccc1O — lower, 85.2%
- O=c1c(O)c(-c2ccc(Br)cc2)oc2ccccc12 — lower, 32.8%
- O=c1c(O)c(-c2cccc(F)c2)oc2ccccc12 — lower, 60.9%
- O=C(/C=C/c1cccc(Cl)c1)c1ccccc1O — lower, 75.8%
- O=c1c(O)c(-c2ccc(Cl)cc2)oc2ccccc12 — lower, 40.8%

Tested on: HCT-116
Test: Cytotoxicity against human HCT116 cells assessed as cell viability after 48 hrs by MTT assay
Format: functional, cell-based
Conditions: HCT-116, 48 h
Method in brief: as §1

Point of comparison: `O=c1c(O)c(-c2cccc(Br)c2)oc2ccccc12`, IC50 7.5 µM. Against it:
- O=c1c(O)c(-c2ccc(F)cc2)oc2ccccc12 — 1.9-fold higher, 14.4 µM
- O=C(/C=C/c1ccc(Cl)cc1)c1ccccc1O — 2.8-fold higher, 20.9 µM
- O=C(/C=C/c1ccc(Br)cc1)c1ccccc1O — 2.5-fold higher, 19.1 µM
- O=C(/C=C/c1cccc(Br)c1)c1ccccc1O — within 1.5-fold, 10.9 µM
- O=c1c(O)c(-c2cccc(Cl)c2)oc2ccccc12 — within 1.5-fold, 8.1 µM
- O=C(/C=C/c1ccc(F)cc1)c1ccccc1O — 2.7-fold higher, 20.5 µM
- O=c1c(O)c(-c2ccc(Br)cc2)oc2ccccc12 — 1.6-fold lower, 4.6 µM
- O=c1c(O)c(-c2cccc(F)c2)oc2ccccc12 — 1.7-fold higher, 13 µM
- O=C(/C=C/c1cccc(Cl)c1)c1ccccc1O — 1.8-fold higher, 13.2 µM
- O=C(/C=C/c1cccc(F)c1)c1ccccc1O — 1.9-fold higher, 14.5 µM
- O=c1c(O)c(-c2ccc(Cl)cc2)oc2ccccc12 — within 1.5-fold, 6.8 µM

Tested on: HCT-116
Test: Cell cycle arrest in human HCT116 cells assessed as increase of p27 expression at 5 to 10 uM after 48 hrs by Western blot analysis
Format: functional, cell-based
Conditions: not given
Method in brief: (§2)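 Cells seeded two days before 48 h exposure; floating and attached cells harvested, lysed in ice-cold RIPA with PMSF, phosphatase and protease inhibitors; 20 µg protein by SDS-PAGE, PVDF transfer, milk blocking, primary antibody (p53 DO-1, p27 C-19, PARP-1 F-2) overnight, HRP secondary, chemiluminescence; band intensity quantified, β-actin loading control.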

In the case of `O=c1c(O)c(-c2ccc(Br)cc2)oc2ccccc12`, the Activity is reported as “Active”.

Tested on: HCT-116
Test: Induction of morphological changes in human HCT116 cells assessed as floating cells at 15 to 100 uM after 48 hrs by microscopic analysis
Format: functional, cell-based
Conditions: not given

`O=C(/C=C/c1ccc(C(F)(F)F)cc1)c1ccccc1O` was tested, and the Activity was “Active”.
In the case of `O=C(/C=C/c1cccc(Br)c1)c1ccccc1O`, the Activity is reported as “Active”.

Tested on: HCT-116
Test: Cytotoxicity against human HCT116 cells assessed as cell viability at 30 uM after 48 hrs by MTT assay relative to control
Format: functional
Conditions: HCT-116, 48 h, read-out: Activity
Method in brief: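 HCT116 cells grown in RPMI 1640 with 6% FBS, 0.1 mM sodium pyruvate and 10 mM HEPES at 37 °C in 5% CO2, seeded at 70 000 cells/mL two days before treatment. Exposure 48 h in fresh complete medium, DMSO ≤0.5% (v/v), DMSO-only controls. MTT (0.5 mg/ml final) added for the last hour, formazan dissolved in DMSO:ethanol 50:50, A570 minus A690. Viability given as % of control; mean ± SEM of 4 independent experiments; Student's t-test.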

In the case of `O=c1c(O)c(-c2ccc(O)c(O)c2)oc2cc(O)cc(O)c12` [QUERCETIN], the viability at 30 µM is reported as 59.7%.

Tested on: HCT-116
Test: Cell cycle arrest in human HCT116 cells assessed as accumulation at sub-G1 phase at 10 to 15 uM after 48 hrs by flow cytometry analysis
Format: functional, cell-based
Conditions: not given
Method in brief: (§3)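 HCT116 cells (RPMI 1640, 6% FBS, 37 °C, 5% CO2) seeded two days ahead, exposed 48 h; floating plus attached cells collected by trypsinization, fixed in 70% ethanol at 4 °C 15 min, stained with PI/RNase A at 37 °C 15 min; ≥40 000 single cells counted by flow cytometry; phases fitted by Watson Pragmatic model; 3 independent experiments.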

With `O=C(/C=C/c1cccc(Br)c1)c1ccccc1O` the Activity was “Active”.

Tested on: HCT-116
Test: Cell cycle arrest in human HCT116 cells assessed as accumulation at S and G2/M phase at 15 uM after 48 hrs by flow cytometry analysis
Format: functional, cell-based
Conditions: not given
Method in brief: as §3

For `O=C(/C=C/c1ccc(C(F)(F)F)cc1)c1ccccc1O`, the Activity was “inactive”.

Tested on: HCT-116
Test: Induction of apoptosis in human HCT116 cells assessed as cleavage of PARP1 at 5 to 10 uM after 48 hrs by Western blot analysis
Format: functional, cell-based
Conditions: not given
Method in brief: as §2

In the case of `O=c1c(O)c(-c2ccc(Br)cc2)oc2ccccc12`, the Activity is reported as “Active”.

Tested on: HCT-116
Test: Cell cycle arrest in human HCT116 cells assessed as accumulation at S and G2/M phase at 5 to 10 uM after 48 hrs by flow cytometry analysis
Format: functional, cell-based
Conditions: not given
Method in brief: as §3

`O=c1c(O)c(-c2ccc(Br)cc2)oc2ccccc12` was tested, and the Activity was “Active”.

Tested on: HCT-116
Test: Cell cycle arrest in human HCT116 cells assessed as accumulation at S and G2/M phase at 10 to 15 uM after 48 hrs by flow cytometry analysis
Format: functional, cell-based
Conditions: not given
Method in brief: as §3

For `O=C(/C=C/c1cccc(Br)c1)c1ccccc1O`, the Activity was “Active”.

Tested on: HCT-116
Test: Induction of morphological changes in human HCT116 cells assessed as floating cells at 10 to 100 uM after 48 hrs by microscopic analysis
Format: functional, cell-based
Conditions: not given

With `O=c1c(O)c(-c2ccc(Br)cc2)oc2ccccc12` the Activity was “Active”.

Tested on: HCT-116
Test: Cell cycle arrest in human HCT116 cells assessed as accumulation at S and G2/M phase at IC50 after 48 hrs by flow cytometry analysis
Format: functional, cell-based
Conditions: not given
Method in brief: as §3

With `O=C(/C=C/c1cccc(Br)c1)c1ccccc1O` the Activity was “Active”.
In the case of `O=c1c(O)c(-c2ccc(Br)cc2)oc2ccccc12`, the Activity is reported as “Active”.

Tested on: HCT-116
Test: Cell cycle arrest in human HCT116 cells assessed as increase of p53 expression at 5 to 10 uM after 48 hrs by Western blot analysis
Format: functional, cell-based
Conditions: not given
Method in brief: as §2

With `O=c1c(O)c(-c2ccc(Br)cc2)oc2ccccc12` the Activity was “Active”.

Tested on: HCT-116
Test: Induction of apoptosis in human HCT116 cells assessed as cleavage of PARP1 at 10 to 15 uM after 48 hrs by Western blot analysis
Format: functional, cell-based
Conditions: not given
Method in brief: as §2

For `O=C(/C=C/c1cccc(Br)c1)c1ccccc1O`, the Activity was “Active”.

Tested on: HCT-116
Test: Cytotoxicity against human HCT116 cells assessed as cell viability at 15 uM after 48 hrs by MTT assay relative to control
Format: functional
Conditions: HCT-116, 48 h, read-out: Activity
Method in brief: as §1

Point of comparison: `COc1ccc(/C=C/C(=O)c2ccccc2O)cc1`, viability at 15 µM 89.1%. Against it:
- COc1cccc(/C=C/C(=O)c2ccccc2O)c1O — lower, 84.7%
- O=C(/C=C/c1ccc(C(F)(F)F)cc1)c1ccccc1O — lower, 85.1%
- O=c1c(O)c(-c2ccc(F)cc2)oc2ccccc12 — lower, 49.2%
- COc1cccc(-c2oc3ccccc3c(=O)c2O)c1 — lower, 39.5%
- COc1ccc(-c2oc3ccccc3c(=O)c2O)cc1OC [3-HYDROXY-3',4'-DIMETHOXYFLAVONE] — lower, 78.1%
- COc1ccccc1-c1oc2ccccc2c(=O)c1O — the same, 89.1%
- Cc1ccc(/C=C/C(=O)c2ccccc2O)cc1 — the same, 89.1%
- O=c1c(O)c(-c2ccccc2)oc2ccccc12 [FLAVONOL] — lower, 64.6%
- O=C(/C=C/c1ccccc1)c1ccccc1O [2'-HYDROXYCHALCONE] — higher, 91.7%
- O=c1c(O)c(-c2cccc(Br)c2)oc2ccccc12 — lower, 29.2%
- COc1ccc(OC)c(-c2oc3ccccc3c(=O)c2O)c1 — lower, 76.6%
- O=C(/C=C/c1ccc(Cl)cc1)c1ccccc1O — lower, 69.1%
- O=C(/C=C/c1ccc(Br)cc1)c1ccccc1O — lower, 68.4%
- COc1ccc(-c2oc3ccccc3c(=O)c2O)cc1 — higher, 96%
- Cc1cccc(/C=C/C(=O)c2ccccc2O)c1 — lower, 85.9%
- O=C(/C=C/c1cccc(Br)c1)c1ccccc1O — lower, 29.6%
- O=c1c(O)c(-c2cccc(Cl)c2)oc2ccccc12 — lower, 32.9%
- COc1cc(-c2oc3ccccc3c(=O)c2O)cc(OC)c1OC — lower, 70%
- COc1cc(/C=C/C(=O)c2ccccc2O)cc(OC)c1OC — lower, 83.7%
- O=C(/C=C/c1ccc(F)cc1)c1ccccc1O — lower, 74.9%
- O=c1c(O)c(-c2ccc(Br)cc2)oc2ccccc12 — lower, 29.2%
- O=c1c(O)c(-c2cccc(F)c2)oc2ccccc12 — lower, 45.9%
- Cc1cccc(-c2oc3ccccc3c(=O)c2O)c1 — lower, 38.7%
- O=C(/C=C/c1cccc(Cl)c1)c1ccccc1O — lower, 37.5%
- O=C(/C=C/c1cccc(F)c1)c1ccccc1O — lower, 45.3%
- Cc1ccc(-c2oc3ccccc3c(=O)c2O)cc1 — lower, 59.3%
- COc1cccc(/C=C/C(=O)c2ccccc2O)c1 — higher, 89.6%
- COc1cc(OC)c(/C=C/C(=O)c2ccccc2O)c(OC)c1 — higher, 91.1%
- O=c1c(O)c(-c2ccc(Cl)cc2)oc2ccccc12 — lower, 38%

Tested on: HCT-116
Test: Induction of apoptosis in human HCT116 cells assessed as nuclear condensation after 48 hrs by fluorescence microscopic analysis
Format: functional, cell-based
Conditions: not given
Method in brief: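 After 48 h exposure, floating and attached cells harvested, fixed in 4% paraformaldehyde 15 min at room temperature, cytospun onto polylysine slides, Hoechst-stained; apoptotic fraction = condensed nuclei over total nuclei, >500 cells per slide counted by fluorescence microscopy; mean ± SEM of ≥3 independent experiments.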

`O=C(/C=C/c1cccc(Br)c1)c1ccccc1O` was tested, and the Activity was “Dose-dependent effect”.
`O=c1c(O)c(-c2ccc(Br)cc2)oc2ccccc12` was tested, and the Activity was “Dose-dependent effect”.

Tested on: HCT-116
Test: Cell cycle arrest in human HCT116 cells assessed as accumulation at sub-G1 phase at 5 to 10 uM after 48 hrs by flow cytometry analysis
Format: functional, cell-based
Conditions: not given
Method in brief: as §3

For `O=c1c(O)c(-c2ccc(Br)cc2)oc2ccccc12`, the Activity was “Active”.
